{
  "source": "ChEMBL document CHEMBL4477209",
  "about": "“Indole-2-carboxamide-based MmpL3 Inhibitors Show Exceptional Antitubercular Activity in an Animal Model of Tuberculosis Infection” (J Med Chem, 2016)",
  "key": {"[1]": {"experiment": "Mutagenicity in Salmonella typhimurium TA98 assessed as increase in ratio of revertant colonies in presence of S9 liver fraction relative to control", "format": "toxicity, subcellular", "settings": "salmonella enterica subsp. enterica serovar typhimurium"}, "[2]": {"biological_target": "T1, Nuclear receptor subfamily 1 group I member 3 (Homo sapiens, UniProt Q14994)", "T1 sequence (Q14994 whole entry)": "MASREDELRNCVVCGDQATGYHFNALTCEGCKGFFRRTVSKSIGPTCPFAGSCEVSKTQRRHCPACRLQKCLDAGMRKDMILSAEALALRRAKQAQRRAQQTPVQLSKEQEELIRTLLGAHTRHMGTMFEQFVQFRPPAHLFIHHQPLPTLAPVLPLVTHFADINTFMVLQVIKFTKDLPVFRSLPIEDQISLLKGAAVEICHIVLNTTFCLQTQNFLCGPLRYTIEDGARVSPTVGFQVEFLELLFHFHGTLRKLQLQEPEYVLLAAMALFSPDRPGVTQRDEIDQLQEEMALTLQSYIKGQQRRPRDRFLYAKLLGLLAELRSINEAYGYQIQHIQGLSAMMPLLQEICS", "experiment": "Transactivation of CAR (unknown origin) assessed as upregulation of CYP2B6", "format": "ADME", "method_in_brief": "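Nuclear receptor reporter-gene induction assay, with reporters coupled to PXR, CAR or AhR. Compound was tested at 0.1–1, 3 and 8 μg/mL. Positive controls were rifampin for PXR, CITCO for CAR and 3-methylcholanthrene for AhR.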"}, "[3]": {"tested_on": "Mycobacterium tuberculosis", "experiment": "Antimycobacterial activity against Mycobacterium tuberculosis H37Rv grown on serum isolated from 10 mg/kg, po treated BALB/c mouse for 30 to 120 mins assessed as reduction in bacterial growth followed by bacterial addition incubated for 7 days by alamar blue reagent based serum inhibition titration assay", "format": "functional, organism-based", "method_in_brief": "(§1)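 Six-week-old female BALB/c mice (20 g) given one oral dose as suspension in 0.5% CMC in water; isoniazid 10 mg/kg as positive control, vehicle as negative. Serum collected at 30, 60 and 120 min, pooled from three mice per time point, 2-fold serially diluted. 10^4 CFU H37Rv added per well, 7 days at 37 °C. alamarBlue added for 16−18 h, fluorescence read at Ex544/Em590 and plotted against serum titration.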"}, "[4]": {"experiment": "Oral bioavailability in BALB/c mouse at 10 mg/kg administered for 30 to 120 mins followed by Mycobacterium tuberculosis H37Rv addition to compound treated serum incubated for 7 days by alamar blue reagent based serum inhibition titration assay", "format": "ADME, organism-based", "settings": "in vivo", "method_in_brief": "as §1"}, "[5]": {"tested_on": "Mycobacterium tuberculosis H37Rv", "experiment": "Inhibition of MmpL3 in clinical isolates of drug sensitive Mycobacterium tuberculosis H37Rv after 7 to 14 days by alamar blue assay"}},
  "note": "Active and inactive are the calls of the source. The calls are words filed in the database; no cut-off is given here.",
  "data": [
    {"smiles": "Nc1ccc2cc3ccccc3cc2c1", "note": "[2-AMINOANTHRACENE]", "values": [
      {"measurement": "fold change (FC)", "setting": "[1]", "value": 173}
    ]},
    {"smiles": "Clc1ccc(-c2nc3sccn3c2/C=N/OCc2ccc(Cl)c(Cl)c2)cc1", "values": [
      {"measurement": "Activity", "setting": "[2]", "value": "Active"}
    ]},
    {"smiles": "NNC(=O)c1ccncc1", "note": "[ISONIAZID]", "values": [
      {"measurement": "Activity", "setting": "[3]", "value": "Active"},
      {"measurement": "Drug uptake", "setting": "[4]", "value": "Active"},
      {"measurement": "MIC90", "setting": "[5]", "value": 0.29, "unit": "µM"}
    ]}
  ]
}
